# Measured values taken from ChEMBL document CHEMBL3861988, “Discovery of Selective Inhibitors Targeting Acetylcholinesterase 1 from Disease-Transmitting Mosquitoes” (J Med Chem, 2016).
# What was measured:
# [1] = Selectivity ratio of IC50 for human recombinant AChE to IC50 for Aedes aegypti recombinant AChE1
# Acetylcholinesterase [2] = target: Acetylcholinesterase (Anopheles gambiae, UniProt Q869C3); assay: Inhibition of Anopheles gambiae recombinant AChE1 expressed in baculovirus infected insect Sf9 cells using acetylthiocholine iodide as substrate measured over 60 secs by Ellman assay
# Summary of the method: (§1)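 Dose-response Ellman assay on recombinant enzyme in 0.1 M phosphate pH 7.4 with 0.2 mM DTNB and 1 mM acetylthiocholine iodide. At least eight inhibitor concentrations were used, up to 1 mM, diluted from 100 mM DMSO stocks. Run manually at 30 °C with A412 read over 60 s. Activity is relative to uninhibited wells. IC50 was obtained by non-linear log[inhibitor] fitting from 2 replicates.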
# Acetylcholinesterase [3] = target: Acetylcholinesterase (Homo sapiens, UniProt P22303); assay: Inhibition of human recombinant AChE using acetylthiocholine iodide as substrate measured over 60 secs by Ellman assay; summary of the method: as §1
# [4] = Inhibition of Aedes aegypti recombinant AChE1 expressed in baculovirus infected insect Sf9 cells using acetylthiocholine iodide as substrate measured over 60 secs by Ellman assay; summary of the method: as §1
# [5] = Inhibition of Aedes aegypti recombinant AChE1 expressed in baculovirus infected insect Sf9 cells at 50 uM using acetylthiocholine iodide as substrate measured over 60 secs by Ellman assay relative to control
# Summary of the method: (§2)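 Single-concentration HTS with secreted, non-purified Sf-9-expressed mosquito AChE1 in growth medium. Assay in 0.1 M phosphate buffer pH 7.4 with 0.2 mM DTNB and 1 mM acetylthiocholine iodide. Compounds were tested at a final 50 µM from DMSO stocks. The A412 slope was read over 60 s. Activity was expressed relative to the mean of eight uninhibited control wells per plate.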
# [6] = Selectivity ratio of IC50 for human recombinant AChE to IC50 for Anopheles gambiae recombinant AChE1
# [7] = target: Acetylcholinesterase (Anopheles gambiae) (UniProt Q869C3); assay: Inhibition of Anopheles gambiae recombinant AChE1 expressed in baculovirus infected insect Sf9 cells at 50 uM using acetylthiocholine iodide as substrate measured over 60 secs by Ellman assay relative to control; summary of the method: as §2
# Acetylcholinesterase [8] = target: T1, Acetylcholinesterase (Mus musculus, UniProt P21836); assay: Inhibition of mouse recombinant AChE using acetylthiocholine iodide as substrate measured over 60 secs by Ellman assay
# T1 sequence (P21836 whole entry): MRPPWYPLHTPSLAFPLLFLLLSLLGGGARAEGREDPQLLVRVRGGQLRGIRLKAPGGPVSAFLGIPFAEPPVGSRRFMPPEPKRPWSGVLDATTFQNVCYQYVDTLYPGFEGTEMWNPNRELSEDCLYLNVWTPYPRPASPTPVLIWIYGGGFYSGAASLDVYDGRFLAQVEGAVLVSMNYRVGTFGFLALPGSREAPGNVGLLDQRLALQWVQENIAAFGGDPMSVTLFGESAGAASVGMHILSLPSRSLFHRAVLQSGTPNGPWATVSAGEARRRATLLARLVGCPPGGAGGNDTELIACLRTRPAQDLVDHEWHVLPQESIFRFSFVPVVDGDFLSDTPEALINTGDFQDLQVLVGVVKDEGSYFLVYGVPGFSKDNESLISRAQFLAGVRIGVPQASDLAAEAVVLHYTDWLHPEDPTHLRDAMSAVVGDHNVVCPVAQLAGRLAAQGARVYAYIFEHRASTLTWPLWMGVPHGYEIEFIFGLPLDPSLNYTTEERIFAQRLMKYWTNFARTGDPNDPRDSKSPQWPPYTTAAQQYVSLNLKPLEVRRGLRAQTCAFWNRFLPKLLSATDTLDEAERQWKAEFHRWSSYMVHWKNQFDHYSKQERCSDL
# Acetylcholinesterase [9] = target: Acetylcholinesterase (Anopheles gambiae, UniProt Q869C3, G122S); assay: Inhibition of Anopheles gambiae recombinant AChE1 G122S mutant using acetylthiocholine iodide as substrate by Ellman assay; summary of the method: as §1
SMILES,Ratio IC50 [1],IC50 (Acetylcholinesterase [2]),IC50 (Acetylcholinesterase [3]),IC50 [4],inhibition [5],Ratio IC50 [6],inhibition [7],IC50 (Acetylcholinesterase [8]),IC50 (Acetylcholinesterase [9])
O=C(c1ccccc1F)N1CCN(C2CCN(Cc3ccccc3)CC2)CC1,> 12,17 µM,> 200 µM,12 µM,33%,> 12,32%,,
COc1ccc(CN2CC=C(c3ccc(F)cc3)CC2)cc1OCc1ccccc1,,> 100 µM,> 200 µM,> 100 µM,90%,,86%,,
Fc1ccccc1COc1ccccc1CNCCN1CCOCC1,,> 500 µM,> 500 µM,> 500 µM,38%,,23%,,
O=S(=O)(NCCSc1nnc(-c2ccco2)n1-c1ccccc1)c1ccccc1,,> 1000 µM,> 1000 µM,> 1000 µM,82%,,76%,,
O=C(COc1ccccc1)N1CCN(C2CCN(Cc3ccccc3)CC2)CC1,2,21 µM,43 µM,19 µM,18%,2,24%,,
CCSc1nc2sc3c(c2c(=O)n1-c1ccccc1)CCN(Cc1ccccc1)C3,0.6,8.3 µM,5.1 µM,8.8 µM,93%,0.6,94%,,
c1ccc(COc2ccc(CN3CCc4ccccc4C3)cc2)cc1,> 67,2.9 µM,> 200 µM,,80%,> 67,41%,,
CCN1CCN(C2CCN(C(=O)COc3ccc(-c4ccccc4)cc3)CC2)CC1,,0.21 µM,31 µM,0.22 µM,76%,,92%,18 µM,1.3 µM
O=C(COc1ccc(Cl)cc1Cl)Nc1ccc(CN2CCCCC2)cc1,,0.26 µM,,0.44 µM,91%,,93%,,1.2 µM
CCOc1ccc(-n2c(SCc3nc(-c4ccccc4C)no3)nnc2-c2ccccc2)cc1,,> 1000 µM,> 1000 µM,> 1000 µM,1%,,63%,,
